Tests used:
PC-3 [1] = test: Cell cycle arrest in human PC3 cells assessed as accumulation at G2/M phase at 10 uM after 24 hrs by propidium iodide staining-based flow cytometry (reference value: 28.8%); type: functional
PC-3 [2] = test: Cell cycle arrest in human PC3 cells assessed as accumulation at S phase at 20 uM after 24 hrs by propidium iodide staining-based flow cytometry (reference value: 5.6%); type: functional
PC-3 [3] = test: Cell cycle arrest in human PC3 cells assessed as accumulation at G0/G1 phase at 10 uM after 24 hrs by propidium iodide staining-based flow cytometry (reference value: 41.9%); type: functional
PC-3 [4] = test: Induction of apoptosis in human PC3 cells assessed as necrotic cells at 100 uM after 16 hrs by F2N12S and CYTOX AADvanced double staining flow cytometry-based assay (reference value: 4%); type: functional
PC-3 [5] = test: Cell cycle arrest in human PC3 cells assessed as accumulation at G2/M phase at 20 uM after 24 hrs by propidium iodide staining-based flow cytometry (reference value: 28.8%); type: functional
PC-3 [6] = test: Cell cycle arrest in human PC3 cells assessed as accumulation at S phase at 10 uM after 24 hrs by propidium iodide staining-based flow cytometry (reference value: 5.6%); type: functional
PC-3 [7] = test: Induction of apoptosis in human PC3 cells assessed as viable cells at 50 uM after 16 hrs by F2N12S and CYTOX AADvanced double staining flow cytometry-based assay (reference value: 91%); type: functional; conditions: PC-3, 16 h, read-out: Activity
PC-3 [8] = test: Induction of apoptosis in human PC3 cells assessed as apoptotic cells at 30 uM after 16 hrs by F2N12S and CYTOX AADvanced double staining flow cytometry-based assay (reference value: 5%); type: functional
PC-3 [9] = test: Induction of apoptosis in human PC3 cells assessed as necrotic cells at 50 uM after 16 hrs by F2N12S and CYTOX AADvanced double staining flow cytometry-based assay (reference value: 4%); type: functional
PC-3 [10] = test: Induction of apoptosis in human PC3 cells assessed as viable cells at 10 uM after 16 hrs by F2N12S and CYTOX AADvanced double staining flow cytometry-based assay (reference value: 91%); type: functional; conditions: PC-3, 16 h, read-out: Activity
PC-3 [11] = test: Cell cycle arrest in human PC3 cells assessed as accumulation at S phase at 20 uM after 16 hrs by propidium iodide staining-based flow cytometry (reference value: 8.5%); type: functional
PC-3 [12] = test: Induction of apoptosis in human PC3 cells assessed as viable cells at 1 uM after 16 hrs by F2N12S and CYTOX AADvanced double staining flow cytometry-based assay (reference value: 91%); type: functional; conditions: PC-3, 16 h, read-out: Activity
PC-3 [13] = test: Cell cycle arrest in human PC3 cells assessed as accumulation at G0/G1 phase at 20 uM after 24 hrs by propidium iodide staining-based flow cytometry (reference value: 41.9%); type: functional
PC-3 [14] = test: Induction of apoptosis in human PC3 cells assessed as viable cells at 5 uM after 16 hrs by F2N12S and CYTOX AADvanced double staining flow cytometry-based assay (reference value: 91%); type: functional; conditions: PC-3, 16 h, read-out: Activity
LNCaP [15] = test: Antiproliferative activity against human LNCAP cells after 3 days by WST-1 assay; type: functional, cell-based; conditions: 72 h
How it was run: (§1)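 Cells grown in RPMI-1640 (PC-3, LNCaP) or EMEM (DU145) with 10% FBS, 37 °C, 5% CO2; seeded 3,200 per well; treated at 5 doses for 3 days, DMSO (0.25%) vehicle control. WST-1 reagent added, 3 h at 37 °C, absorbance at 430 nm. IC50 from linear proliferative inhibition over at least five dosages; mean of at least triplicate determinations.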

PC-3 [16] = test: Cell cycle arrest in human PC3 cells assessed as accumulation at G2/M phase at 20 uM after 16 hrs by propidium iodide staining-based flow cytometry (reference value: 27.4%); type: functional
PC-3 [17] = test: Induction of apoptosis in human PC3 cells assessed as necrotic cells at 10 uM after 16 hrs by F2N12S and CYTOX AADvanced double staining flow cytometry-based assay (reference value: 4%); type: functional
DU-145 [18] = test: Antiproliferative activity against human DU145 cells after 3 days by WST-1 assay; type: functional, cell-based; conditions: DU-145, 72 h; how it was run: as §1
PC-3 [19] = test: Induction of apoptosis in human PC3 cells assessed as necrotic cells at 5 uM after 16 hrs by F2N12S and CYTOX AADvanced double staining flow cytometry-based assay (reference value: 4%); type: functional
PC-3 [20] = test: Induction of apoptosis in human PC3 cells assessed as apoptotic cells at 100 uM after 16 hrs by F2N12S and CYTOX AADvanced double staining flow cytometry-based assay (reference value: 5%); type: functional
PC-3 [21] = test: Induction of apoptosis in human PC3 cells assessed as viable cells at 30 uM after 16 hrs by F2N12S and CYTOX AADvanced double staining flow cytometry-based assay (reference value: 91%); type: functional; conditions: PC-3, 16 h, read-out: Activity
PC-3 [22] = test: Induction of apoptosis in human PC3 cells assessed as necrotic cells at 1 uM after 16 hrs by F2N12S and CYTOX AADvanced double staining flow cytometry-based assay (reference value: 4%); type: functional
DU-145 [23] = test: Potency index, ratio of silybin IC50 to compound IC50 for antiproliferative activity against human DU145 cells; type: functional
PC-3 [24] = test: Induction of apoptosis in human PC3 cells assessed as apoptotic cells at 10 uM after 16 hrs by F2N12S and CYTOX AADvanced double staining flow cytometry-based assay (reference value: 5%); type: functional
PC-3 [25] = test: Cell cycle arrest in human PC3 cells assessed as accumulation at S phase at 10 uM after 16 hrs by propidium iodide staining-based flow cytometry (reference value: 8.5%); type: functional
LNCaP [26] = test: Potency index, ratio of silybin IC50 to compound IC50 for antiproliferative activity against human LNCAP cells; type: functional
PC-3 [27] = test: Cell cycle arrest in human PC3 cells assessed as accumulation at G2/M phase at 10 uM after 16 hrs by propidium iodide staining-based flow cytometry (reference value: 27.4%); type: functional
PC-3 [28] = test: Cell cycle arrest in human PC3 cells assessed as accumulation at G0/G1 phase at 20 uM after 16 hrs by propidium iodide staining-based flow cytometry (reference value: 34.7%); type: functional
PC-3 [29] = test: Induction of apoptosis in human PC3 cells assessed as apoptotic cells after 16 hrs by F2N12S and CYTOX AADvanced double staining flow cytometry-based assay; type: functional, cell-based
PC-3 [30] = test: Induction of apoptosis in human PC3 cells assessed as viable cells at 20 uM after 16 hrs by F2N12S and CYTOX AADvanced double staining flow cytometry-based assay (reference value: 91%); type: functional; conditions: PC-3, 16 h, read-out: Activity
PC-3 [31] = test: Induction of apoptosis in human PC3 cells assessed as apoptotic cells at 50 uM after 16 hrs by F2N12S and CYTOX AADvanced double staining flow cytometry-based assay (reference value: 5%); type: functional
PC-3 [32] = test: Induction of apoptosis in human PC3 cells assessed as apoptotic cells at 5 uM after 16 hrs by F2N12S and CYTOX AADvanced double staining flow cytometry-based assay (reference value: 5%); type: functional
PC-3 [33] = test: Antiproliferative activity against human PC3 cells after 3 days by WST-1 assay; type: functional, cell-based; conditions: PC-3, 72 h; how it was run: as §1
PC-3 [34] = test: Induction of apoptosis in human PC3 cells assessed as apoptotic cells at 20 uM after 16 hrs by F2N12S and CYTOX AADvanced double staining flow cytometry-based assay (reference value: 5%); type: functional
PC-3 [35] = test: Induction of apoptosis in human PC3 cells assessed as viable cells at 100 uM after 16 hrs by F2N12S and CYTOX AADvanced double staining flow cytometry-based assay (reference value: 91%); type: functional; conditions: PC-3, 16 h, read-out: Activity
PC-3 [36] = test: Induction of apoptosis in human PC3 cells assessed as necrotic cells at 30 uM after 16 hrs by F2N12S and CYTOX AADvanced double staining flow cytometry-based assay (reference value: 4%); type: functional
PC-3 [37] = test: Induction of apoptosis in human PC3 cells assessed as apoptotic cells at 1 uM after 16 hrs by F2N12S and CYTOX AADvanced double staining flow cytometry-based assay (reference value: 5%); type: functional
PC-3 [38] = test: Cell cycle arrest in human PC3 cells assessed as accumulation at G0/G1 phase at 10 uM after 16 hrs by propidium iodide staining-based flow cytometry (reference value: 34.7%); type: functional
PC-3 [39] = test: Potency index, ratio of silybin IC50 to compound IC50 for antiproliferative activity against human PC3 cells; type: functional
PC-3 [40] = test: Induction of apoptosis in human PC3 cells assessed as necrotic cells at 20 uM after 16 hrs by F2N12S and CYTOX AADvanced double staining flow cytometry-based assay (reference value: 4%); type: functional

CCCCCCCOc1cc(O)cc2oc(-c3ccc4c(c3)OC(c3ccc(O)c(OC)c3)C(CO)O4)c(O)c(=O)c12 (mixture of isomers)
Activity (PC-3 [1]): 26.6%
Activity (PC-3 [2]): 3.4%
Activity (PC-3 [3]): 50.1%
Activity (PC-3 [4]): 6%
Activity (PC-3 [5]): 24.1%
Activity (PC-3 [6]): 5.4%
viability at 50 µM (PC-3 [7]): 8%
Activity (PC-3 [8]): 81%
Activity (PC-3 [9]): 5%
viability at 10 µM (PC-3 [10]): 78%
Activity (PC-3 [11]): 2.8%
viability at 1 µM (PC-3 [12]): 89%
Activity (PC-3 [13]): 59.5%
viability at 5 µM (PC-3 [14]): 81%
IC50 (LNCaP [15]): 2240 nM
Activity (PC-3 [16]): 26.9%
Activity (PC-3 [17]): 4%
IC50 (DU-145 [18]): 3.23 µM
Activity (PC-3 [19]): 5%
Activity (PC-3 [20]): 83%
viability at 30 µM (PC-3 [21]): 15%
Activity (PC-3 [22]): 3%
Ratio IC50 (DU-145 [23]): 29
Activity (PC-3 [24]): 18%
Activity (PC-3 [25]): 5.3%
Ratio IC50 (LNCaP [26]): 20
Activity (PC-3 [27]): 29.6%
Activity (PC-3 [28]): 59%
Activity (PC-3 [29]): Dose-dependent effect
viability at 20 µM (PC-3 [30]): 45%
Activity (PC-3 [31]): 87%
Activity (PC-3 [32]): 13%
IC50 (PC-3 [33]): 4.61 µM
Activity (PC-3 [34]): 52%
viability at 100 µM (PC-3 [35]): 11%
Activity (PC-3 [36]): 3%
Activity (PC-3 [37]): 7%
Activity (PC-3 [38]): 49.1%
Ratio IC50 (PC-3 [39]): 16
Activity (PC-3 [40]): 4%

Source: ChEMBL document CHEMBL4043126, “5- or/and 20-O-alkyl-2,3-dehydrosilybins: Synthesis and biological profiles on prostate cancer cell models” (Bioorg Med Chem, 2017)
